Compound activity (PubChem BioAssay)
G6PDH counter – counter-screen for G6PDH assay hits: L. mesenteroides G6PDH inhibition | inhibition, % at 5 µM | 200,000 tested, 0.12% active | AID 1020 | Purified L. mesenteroides G6PDH, diaphorase/resazurin coupled fluorescence, 45 min; in the data active = inhibition above about 50%
HKDC1 inhibitor – HKDC1 (human) hexokinase inhibition | 340,000 tested, 0.16% active | AID 493160 | Q2TB90 | recombinant HKDC1, G6PDH/diaphorase resazurin coupled fluorescence | inhibition, % at 20 µM;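 active = inhibition above about 35% when tested at 20 µM, limit read from the data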;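 also: plate controls were DMSO wells with enzyme for no effect and DMSO wells lacking enzyme for full effect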
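System: Recombinant HKDC1 hexokinase | Amount: HKDC1 at 5 µg/mL | Reagent: Glucose with 1 mM ATP | Doses: Single 20 µM dose | Incubation: Reaction time 90 min, room temperature, protected from light | Signal: Coupled resazurin fluorescence, excitation 525 nm, emission 613 nm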
Diaph act CS – counter-screen for diaphorase-based assays: diaphorase activators and chemical reducers. Diaphorase/resazurin coupled assay, resorufin fluorescence, 16 min; hits give high values; 1 = vehicle wells, 0 = NADH-free wells. activation factor at 20 µM. AID 1229. 190,000 tested, 0.005% active;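 active = diaphorase activity raised at least twofold by the compound at 20 µM; inactive = activation factor below 2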
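Assay system: bacterial diaphorase enzyme (C. kluyveri) / Input: enzyme 0.07 U/mL final / Medium: 50 mM HEPES pH 7.4 with 4.542 mM MgCl2, 0.005% Tween 20 / Doses: single compound dose of 20 µM, 1% DMSO final / Incubation: 16 min enzyme reaction, ambient temperature / Signal: fluorescence, excitation 544 nm and emission 590 nm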
Diaph inh CS – diaphorase inhibition or chemical oxidation counter-screen; diaphorase resazurin-to-resorufin fluorescence, NADH, 16 min; bacterial (C. kluyveri) enzyme, not human; inhibition, % at 20 µM; 190,000 tested, 0.69% active; AID 1217;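 active = primary screen inhibition at 20 µM above a set limit, cut at about 50% in these data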;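 also: plate controls were DMSO with full reaction for no effect and wells lacking NADH for full effect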
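Assay system – diaphorase enzyme from Clostridium kluyveri · Amount – diaphorase 0.14 U/mL (working solution) · Times – reaction incubation of 16 min at room temperature · Controls – No-NADH positive control and DMSO neutral control · Signal – resorufin fluorescence 544/590 nm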
Arbovirus inh – antivirals against arbovirus infection | arbovirus infection cell-based antiviral screen | inhibition, % at 10 µM | 200,000 tested, 0.37% active; in the data active = inhibition above about 30%
HKDC1 act conf – confirmation of human HKDC1 activators. 740 tested, 14% active. inhibition, % at 20 µM. recombinant HKDC1, G6PDH/diaphorase resazurin fluorescence; hits give low values. AID 504708. shares compounds with HKDC1 inhibitor;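 active = inhibition at or below a set negative limit, negative inhibition meaning the enzyme was activated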
Numbers without * were called inactive; · = not tested or not shown. Sampled rows, rich in hits. Any-hit rate of the full collection: about 0.74%.

SMILES	G6PDH counter	HKDC1 inhibitor	Diaph act CS	Diaph inh CS	Arbovirus inh	HKDC1 act conf
Cc1sc2ncnc(N3CCC(C(=O)N4CC(C)SC4=Nc4ccc(Cl)cc4)CC3)c2c1C (stereo not drawn)	·	6	·	·	·	·
CSc1ccccc1NC(=O)CN(C)Cc1c(O)ccc2ccccc12	·	14	·	·	·	·
CCc1c(C)c(C#N)c2nc3ccccc3n2c1NC	·	-66	·	·	·	-43*
O=C(/C=C/c1cccs1)Nc1scc(-c2ccccc2)c1C(=O)O	3	81*	0.8	16	74*	58
O=C(CNC(=O)c1ccncc1)N/N=C/c1ccc(O)cc1O	·	-41	·	·	·	-25
CCc1ccc(C2=NNC(=Nc3cccc(S(=O)(=O)N(C)C)c3)SC2)cc1	5	-177	0.9	11	-27	-141*
COCCn1c(SCC(=O)Nc2ccc(OC)cc2OC)nc2ccccc2c1=O	·	-4	·	·	·	·
CCOC(=O)C1=C(Cc2ccc(OC)cc2)C(=O)c2ccccc2C1=O	57*	71*	0.7	31	-46	56
CCOP(=O)(c1ccc(N(C)C)cc1)C(O)c1ccc(OC)cc1 (stereo not drawn)	·	56*	·	·	·	-21
COc1cc(NC(=O)C2CCCN(c3ncccn3)C2)cc(OC)c1 (stereo not drawn)	11	4	0.9	12	-10	·
Cc1ccc2c(c1C)-c1c(ccc(C)c1C)C(=O)C2=O	·	38*	·	·	·	12
CC(=O)c1cnc(N(C)C)s1	5	-7	1.1	-6	-8	·
Cc1ccc(NC(=O)CNC2CCS(=O)(=O)C2)cc1C (stereo not drawn)	6	-2	1.1	-9	4	·
COc1ccc(C(=O)Nc2ccccc2C(=O)Nc2ccncc2)cc1	·	6	·	·	·	·
COc1cc(NC(=O)c2cnc(N)s2)cc(C(=O)Nc2cccc(C(F)(F)F)c2)c1	·	59*	·	·	·	41
CCOC(=O)c1cc(CC)sc1NC(=O)c1cc(OCC)c(OCC)c(OCC)c1	2	-12	0.8	15	4	·
Cc1ccc(NC2=C/C(=N\S(=O)(=O)c3cccs3)c3ccccc3C2=O)c(C)c1	52*	40*	0.8	20	-37	30
N#Cc1c(SCC(=O)Nc2nc3ccc(Br)cc3s2)sc2c(O)cc(=O)[nH]c12	·	34	·	·	·	45
COc1ccc(-c2csc(NC(=O)CSCc3c(C)noc3C)n2)cc1OC	·	35	·	·	·	-33
CC(=O)NC1C(=O)N(CCN2CCOCC2)c2ccc(Cl)cc21 (stereo not drawn)	·	82*	·	·	·	61
COC1=CC(=O)C=C(OC)C1=O	·	66*	·	·	·	75
C/C(=N\Nc1ccc(C#N)cc1[N+](=O)[O-])c1ccc(C)o1	·	-7	·	·	·	·
CCOC(=O)C1C(C(=O)NN)C1C(=O)Nc1ccccc1 (stereo not drawn)	6	9	1.1	-8	3	·
Cc1csc(N/N=C\c2cccnc2)n1	-3	-9	0.8	19	-4	·
CC(C)(O)C#Cc1ccc(CNC[C@H]2O[C@@H](n3cnc(C(N)=O)n3)[C@H](O)[C@@H]2O)s1	·	5	·	·	·	·
SMILES	G6PDH counter	HKDC1 inhibitor	Diaph act CS	Diaph inh CS	Arbovirus inh	HKDC1 act conf
O=C(N/N=C/c1ccc(O)c2ncccc12)c1cccc(Br)c1	-4	-36	0.8	16	-29	-18
C=CC(=O)N1C/C(=C/c2ccc(F)cc2)C(=O)/C(=C\c2ccc(F)cc2)C1	·	36*	·	·	·	4
CC(=NNC(=O)c1ccncc1)c1ccccc1O	·	-1	·	·	·	·
O=C(Nc1ccc2nc(-c3ccco3)c(-c3ccco3)nc2c1)NC1CC1	22	50*	0.2	80*	7	-1
NS(=O)(=O)c1ccc(NC(=O)CN2CCN(S(=O)(=O)c3cccs3)CC2)cc1	·	-5	·	·	·	·
O=C1OC(c2ccccc2)=N/C1=C/c1cccc(OC(=O)c2cccs2)c1	·	39*	·	·	·	-9
COc1ccc(NC(=O)c2cc3ccccc3cc2O)cc1	·	38*	·	·	·	-13
[O-][N+]1=c2ccc(Nc3ccccc3)cc2=NC12CCCCC2	48	20	0.3	72*	-31	·
COc1ccc(CNc2ccc3c(c2)nc(C)n3C)cc1OC	·	1	·	·	·	·
COc1ccc2cc(/C=N/NC(=O)c3c(Cl)cnn3C)c(Cl)nc2c1	-2	-75	1.1	-9	-2	-13
COC(=O)c1sc(NC(=O)CSc2nc3nc(C)cc(C)n3n2)c(C(=O)OC)c1C	·	35*	·	·	·	26
Cc1ccc2nc3c(cc(C(=O)NCc4ccco4)c(=N)n3Cc3ccco3)c(=O)n2c1	5	0	·	·	2	·
COc1cc(NC(=O)c2ccnc(N)c2)cc(C(=O)Nc2cccc(C(F)(F)F)c2)c1	·	16	·	·	·	·
CN(C(=O)c1cccc(NC(=O)Cc2ccc(NC(=O)C3CCCN(C(=O)CCc4ccccc4)C3)cc2)c1)C1CCCCC1 (stereo not drawn)	·	-1	·	·	·	·
Cc1onc(-c2ccccc2)c1C(=O)NNC(=S)NC(=O)/C=C/c1cccs1	-3	-57	0.8	17	-6	-23
CC1(OC(=O)C2CCCC2)C(=O)C=C2C=C(c3ccsc3)OC=C2C1=O (stereo not drawn)	·	18	·	·	·	·
N#CC(C#N)=c1ccc2c(c1)N1C3=C(CCCC3)CC3CCCCC31N=2 (stereo not drawn)	-32	39*	0.2	76*	-19	-9
CCC(C(=O)Nc1cccc(OC)c1)n1nc(C)c2c(C)n(-c3ccccc3)nc2c1=O (stereo not drawn)	·	-4	·	·	·	·
c1ccc(Nc2cc(Nc3ccccc3)[nH]n2)cc1	0	-47	0.7	26	-32	-20
Cc1ccc(C2=NNC(=Nc3ccc(F)cc3)SC2)cc1	4	-70	0.8	16	-15	-80*
CCCCCCCCCCCCCCCC(=O)Nc1ccn(C2OC(CO)C(O)C2O)c(=O)n1 (stereo not drawn)	·	3	·	·	·	·
CC12CCC(C(=O)N/N=C/c3ccc(O)cc3O)(OC1=O)C2(C)C (stereo not drawn)	·	-39	·	·	·	-35*
Cc1noc(C)c1CSCC(=O)Nc1nc(-c2ccc(F)c(F)c2)cs1	·	7	·	·	·	·
CCOC(=O)/C=C1/SCC(=O)N1CC(=O)NC12CC3CC(CC(C3)C1)C2	·	4	·	·	·	·
O=C(NCCC(=O)N1CCCC(C(F)(F)F)C1)c1ccc(Br)cc1 (stereo not drawn)	·	36*	·	·	·	-12
CCN(CC)C(=O)[C@H]1C[C@H](CC(=O)NCCC2=CCCCC2)C(=O)N2CCc3c([nH]c4ccc(Cl)cc34)[C@]12C	·	4	·	·	·	·
